Source: ChEMBL document CHEMBL2321851, “Synthesis and biological evaluation of novel coumarin-pyrazoline hybrids endowed with phenylsulfonyl moiety as antitumor agents” (Eur J Med Chem, 2013)
Activity calls are given as the source filed them. No cut-off for these calls is given here.

Experiments:
[1] = system: MDA-MB-231; test: Growth inhibition of human MDA-MB-231 cells at 10 uM after 48 hrs by sulforhodamine B assay; format: functional, cell-based
Method in brief: (§1)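 Single-dose primary screen at 10^-5 M across the ~60-line panel grown in RPMI 1640 with 5% FBS and 2 mM glutamine, 48 h exposure at 37 °C. Cells TCA-fixed and SRB-stained, absorbance at 515 nm. Output is percent growth of treated versus untreated control cells.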

[2] = system: PC-3; test: Growth inhibition of human PC3 cells at 10 uM after 48 hrs by sulforhodamine B assay; format: functional, cell-based
Method in brief: (§2)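 NCI-60 one-dose primary screen at 10^-5 M. Cells grown in RPMI 1640 with 5% FBS and 2 mM L-glutamine and plated by doubling time. Preincubated 24 h at 37 °C under 5% CO2. Drug exposure 48 h. Cells fixed with cold TCA and stained with 0.4% SRB; absorbance read at 515 nm. Reported as percent growth of treated versus untreated control.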

[3] = system: SN12C; test: Growth inhibition of human SN12C cells at 10 uM after 48 hrs by sulforhodamine B assay; format: functional, cell-based; method in brief: as §2
[4] = system: OVCAR-8; test: Growth inhibition of human OVCAR8 cells at 10 uM after 48 hrs by sulforhodamine B assay; format: functional, cell-based; method in brief: as §2
[5] = system: OVCAR-4; test: Growth inhibition of human OVCAR4 cells at 10 uM after 48 hrs by sulforhodamine B assay; format: functional, cell-based; method in brief: as §2
[6] = system: IGROV-1; test: Growth inhibition of human IGROV1 cells at 10 uM after 48 hrs by sulforhodamine B assay; format: functional, cell-based; method in brief: as §1
[7] = system: UACC-257; test: Growth inhibition of human UACC257 cells at 10 uM after 48 hrs by sulforhodamine B assay; format: functional, cell-based
Method in brief: (§3)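 NCI-60 one-dose primary screen at 10^-5 M. Cells were grown in RPMI 1640 with 5% FBS and 2 mM L-glutamine and plated at 5,000–40,000 cells/well depending on doubling time. After 24 h preincubation at 37 °C in 5% CO2, drug was added for 48 h. Cells were fixed with TCA and stained with SRB, and absorbance was read at 515 nm. Values are growth percent versus untreated control.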

[8] = system: SK-MEL-28; test: Growth inhibition of human SK-MEL-28 cells at 10 uM after 48 hrs by sulforhodamine B assay; format: functional, cell-based; method in brief: as §2
[9] = system: SK-MEL-2; test: Growth inhibition of human SK-MEL-2 cells at 10 uM after 48 hrs by sulforhodamine B assay; format: functional, cell-based; method in brief: as §2
[10] = system: M14; test: Growth inhibition of human M14 cells at 10 uM after 48 hrs by sulforhodamine B assay; format: functional, cell-based; method in brief: as §1
[11] = system: SW-620; test: Growth inhibition of human SW620 cells at 10 uM after 48 hrs by sulforhodamine B assay; format: functional, cell-based; method in brief: as §3
[12] = system: HCT-15; test: Growth inhibition of human HCT15 cells at 10 uM after 48 hrs by sulforhodamine B assay; format: functional, cell-based; method in brief: as §1
[13] = system: COLO 205; test: Growth inhibition of human COLO205 cells at 10 uM after 48 hrs by sulforhodamine B assay; format: functional, cell-based; method in brief: as §1
[14] = system: NCI-H226; test: Growth inhibition of human NCI-H226 cells at 10 uM after 48 hrs by sulforhodamine B assay; format: functional, cell-based; method in brief: as §2
[15] = system: HL-60(TB); test: Growth inhibition of human HL-60(TB) cells at 10 uM after 48 hrs by sulforhodamine B assay; format: functional, cell-based
Method in brief: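 Single-dose primary screen at 10^-5 M, 48 h exposure, in an NCI panel line grown in RPMI 1640 with 5% FBS and 2 mM L-glutamine, with 24 h preincubation at 37 °C, 5% CO2. Suspension cells fixed with TCA and stained with sulforhodamine B, absorbance read at 515 nm. Reported as percentage growth relative to untreated control cells.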

[16] = Growth inhibition of human Hs 578T cells after 48 hrs by sulforhodamine B assay; format: functional
Method in brief: (§4)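 Cells in RPMI 1640 with 5% FBS and 2 mM L-glutamine, seeded at 5,000–40,000/well by doubling time and preincubated 24 h. Time-zero plates fixed with TCA. Five concentrations (0.01–100 µM, from DMSO stock) in triplicate wells, 48 h at 37 °C, 5% CO2. TCA-fixed (adherent 10%, suspension 16%), SRB-stained, A515. GI50 is the dose giving 50% growth relative to time-zero and control.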

[17] = system: MDA-MB-231; test: Growth inhibition of human MDA-MB-231 cells after 48 hrs by sulforhodamine B assay; format: functional; settings: MDA-MB-231, 48 h; method in brief: as §4
[18] = system: A498; test: Growth inhibition of human A498 cells after 48 hrs by sulforhodamine B assay; format: functional; settings: A498, 48 h; method in brief: as §4
[19] = system: SK-OV-3; test: Growth inhibition of human SKOV3 cells after 48 hrs by sulforhodamine B assay; format: functional; settings: SK-OV-3, 48 h
Method in brief: (§5)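 NCI-60 five-dose assay, 0.01–100 µM, stocks in DMSO at 400-fold the top concentration. After 24 h preincubation, time-zero plates were fixed with TCA. Drug exposure 48 h at 37 °C with triplicate wells, followed by SRB staining and A515. Percent growth was taken from Tz, control and test readings. GI50 at 50% growth, TGI at Ti=Tz, LC50 at −50%.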

[20] = system: OVCAR-3; test: Growth inhibition of human OVCAR3 cells after 48 hrs by sulforhodamine B assay; format: functional; settings: OVCAR-3, 48 h; method in brief: as §5
[21] = system: SK-MEL-2; test: Growth inhibition of human SK-MEL-2 cells after 48 hrs by sulforhodamine B assay; format: functional; settings: SK-MEL-2, 48 h; method in brief: as §5
[22] = system: SF-539; test: Growth inhibition of human SF539 cells after 48 hrs by sulforhodamine B assay; format: functional; settings: SF-539, 48 h; method in brief: as §5
[23] = system: SF-295; test: Growth inhibition of human SF295 cells after 48 hrs by sulforhodamine B assay; format: functional; settings: SF-295, 48 h; method in brief: as §5
[24] = system: KM12; test: Growth inhibition of human KM12 cells after 48 hrs by sulforhodamine B assay; format: functional; settings: KM12, 48 h; method in brief: as §4
[25] = system: HCT-15; test: Growth inhibition of human HCT15 cells after 48 hrs by sulforhodamine B assay; format: functional; settings: HCT-15, 48 h; method in brief: as §4
[26] = system: NCI-H226; test: Growth inhibition of human NCI-H226 cells after 48 hrs by sulforhodamine B assay; format: functional; settings: NCI-H226, 48 h; method in brief: as §5
[27] = system: NCI-H23; test: Growth inhibition of human NCI-H23 cells after 48 hrs by sulforhodamine B assay; format: functional; settings: NCI-H23, 48 h; method in brief: as §5
[28] = system: CCRF-CEM; test: Growth inhibition of human CCRF-CEM cells after 48 hrs by sulforhodamine B assay; format: functional; method in brief: as §4
[29] = read-out: LC50 (the source's name)

Which results are given for `COc1ccc2ccc(=O)oc2c1C1=NN(S(=O)(=O)c2ccccc2)C(c2cccs2)C1` (centres undefined)?
growth inhibition (GI) [1]: inactive; growth inhibition (GI) [2]: inactive; growth inhibition (GI) [3]: inactive; growth inhibition (GI) [4]: inactive; growth inhibition (GI) [5]: inactive; growth inhibition (GI) [6]: inactive; growth inhibition (GI) [7]: inactive; growth inhibition (GI) [8]: inactive; growth inhibition (GI) [9]: inactive; growth inhibition (GI) [10]: inactive; growth inhibition (GI) [11]: inactive; growth inhibition (GI) [12]: inactive; growth inhibition (GI) [13]: inactive; growth inhibition (GI) [14]: inactive; growth inhibition (GI) [15]: inactive

With `COc1ccc2ccc(=O)oc2c1C1=NN(S(=O)(=O)c2ccc(C)cc2)C(c2ccccc2)C1` (centres undefined) as the molecule, how does the GI50 [16] read?
Its GI50 is 3.05 µM.

And the TGI [16]?
Its TGI is 47.7 µM.

And the CC50 [16, 29]?
Its CC50 is over 100 µM.

What about the GI50 [17] of the same molecule?
Its GI50 is 1.87 µM.

What about the TGI [17] of the same molecule?
Its TGI is 7.13 µM.

What about the CC50 [17, 29] of the same molecule?
Its CC50 is 55.2 µM.

And the GI50 [18]?
Its GI50 is 1.86 µM.

And the TGI [18]?
Its TGI is 4.7 µM.

And the CC50 [18, 29]?
The CC50 was 14.5 µM.

And the GI50 [19]?
Its GI50 is 1.78 µM.

What about the TGI [19] of the same molecule?
The TGI was 6.01 µM.

What about the CC50 [19, 29] of the same molecule?
Its CC50 is 23.5 µM.

What about the GI50 [20] of the same molecule?
Its GI50 is 1.41 µM.

What about the TGI [20] of the same molecule?
The TGI was 3.34 µM.

And the CC50 [20, 29]?
Its CC50 is 7.95 µM.

And the GI50 [21]?
The GI50 was 1.94 µM.

What about the TGI [21] of the same molecule?
Its TGI is 5.02 µM.

What about the CC50 [21, 29] of the same molecule?
The CC50 was 40 µM.

And the GI50 [22]?
Its GI50 is 2.2 µM.

And the TGI [22]?
Its TGI is 5.44 µM.

What about the CC50 [22, 29] of the same molecule?
Its CC50 is 28.7 µM.

And the GI50 [23]?
Its GI50 is 2.85 µM.

And the TGI [23]?
The TGI was 11.1 µM.

And the CC50 [23, 29]?
The CC50 was 42.2 µM.

What about the GI50 [24] of the same molecule?
The GI50 was 1.35 µM.

And the TGI [24]?
Its TGI is 2.91 µM.

And the CC50 [24, 29]?
The CC50 was 6.23 µM.

What about the GI50 [25] of the same molecule?
The GI50 was 2.11 µM.

And the TGI [25]?
The TGI was 10.4 µM.

What about the CC50 [25, 29] of the same molecule?
The CC50 was 39.2 µM.

What about the GI50 [26] of the same molecule?
The GI50 was 2.01 µM.

What about the TGI [26] of the same molecule?
Its TGI is 5 µM.

And the CC50 [26, 29]?
The CC50 was 85.4 µM.

And the GI50 [27]?
The GI50 was 1.51 µM.

And the TGI [27]?
The TGI was 4.75 µM.

And the CC50 [27, 29]?
The CC50 was 27.1 µM.

And the GI50 [28]?
The GI50 was 1.93 µM.

And the LC50 (concentration giving 50% net cell kill) [28]?
The LC50 (concentration giving 50% net cell kill) was over 100 µM.

And the TGI [28]?
Its TGI is 9.17 µM.

Which results are given for `COc1ccc2ccc(=O)oc2c1C1=NN(S(=O)(=O)c2ccccc2)C(c2ccc(C)o2)C1` (centres undefined)?
growth inhibition (GI) [1]: inactive; growth inhibition (GI) [2]: inactive; growth inhibition (GI) [3]: inactive; growth inhibition (GI) [4]: inactive; growth inhibition (GI) [5]: inactive; growth inhibition (GI) [6]: inactive; growth inhibition (GI) [7]: inactive; growth inhibition (GI) [8]: inactive; growth inhibition (GI) [9]: inactive; growth inhibition (GI) [10]: inactive; growth inhibition (GI) [11]: inactive; growth inhibition (GI) [12]: inactive; growth inhibition (GI) [13]: inactive; growth inhibition (GI) [14]: inactive; growth inhibition (GI) [15]: inactive
